Data as given in ChEMBL document CHEMBL1149349, “Identification of novel pyrazole acid antagonists for the EP1 receptor” (Bioorg Med Chem Lett, 2006).
pIC50, pKi: −log10 of the molar value. ≈ marks a conversion by molar mass, not a printed value.

Columns and labels:
[1] = molecular target: T1, Prostaglandin E2 receptor EP1 subtype (Homo sapiens, UniProt P34995); experiment: Antagonist activity at EP1 receptor expressed in CHO-K1 cells assessed as inhibition of PGE2-stimulated calcium ion mobilization by FLIPR assay; format: functional, cell-based
T1 sequence (P34995 whole entry): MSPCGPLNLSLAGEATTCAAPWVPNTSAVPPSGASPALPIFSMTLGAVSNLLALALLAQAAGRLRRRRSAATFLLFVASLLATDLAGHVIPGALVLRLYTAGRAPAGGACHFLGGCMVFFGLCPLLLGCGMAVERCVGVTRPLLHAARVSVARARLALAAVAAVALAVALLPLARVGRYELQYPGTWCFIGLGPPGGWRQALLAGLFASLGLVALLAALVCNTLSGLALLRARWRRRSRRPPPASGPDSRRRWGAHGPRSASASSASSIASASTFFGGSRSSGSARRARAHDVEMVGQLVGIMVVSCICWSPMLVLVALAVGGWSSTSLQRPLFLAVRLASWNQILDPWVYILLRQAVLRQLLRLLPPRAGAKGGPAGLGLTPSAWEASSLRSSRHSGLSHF
In short: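 Stably EP1- or EP3-transfected CHO-K1 whole cells loaded with the calcium-sensitive dye Fluo-3. Inhibition of PGE₂-evoked intracellular Ca²⁺ mobilisation measured, reported as pKi.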

[2] = molecular target: T1, Prostaglandin E2 receptor EP1 subtype; experiment: Displacement of [3H]PGE2 from EP1 receptor expressed in CHO-K1 cells; format: cell-based
In short: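 Membranes from cells expressing the receptor, incubated with test compound and [³H]PGE₂ (3 nM final) for 30 min at 30 °C. Bound radioactivity read by liquid scintillation counting. Values are means of at least four experiments.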

Liver microsomes [3] = experiment: Intrinsic clearance in human liver microsome; format: ADME
Rattus norvegicus [4] = experiment: AUC in rat at 3 mg/kg, po; format: ADME, organism-based, Plasma; design: dose 3 mg/kg, route oral; conditions: in vivo
In short: (§1)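 Oral dosing with drug levels measured in blood. Cmax, Tmax and AUC normalised to dose were derived from the blood concentration–time profile.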

[5] = Cmax in rat at 3 mg/kg, po; format: ADME, organism-based; design: dose 3 mg/kg, route oral; conditions: in vivo; in short: as §1
Rattus norvegicus [6] = species on record: Rattus norvegicus; experiment: Activity against Freund's complete adjuvant-induced inflammatory pain in rat; format: functional
Cytochrome P450 3A4 = Cytochrome P450 3A4 (Homo sapiens, UniProt P08684); experiment: Inhibition of CYP450 3A4; format: ADME
Sequence of Cytochrome P450 3A4 (P08684 whole entry, canonical isoform): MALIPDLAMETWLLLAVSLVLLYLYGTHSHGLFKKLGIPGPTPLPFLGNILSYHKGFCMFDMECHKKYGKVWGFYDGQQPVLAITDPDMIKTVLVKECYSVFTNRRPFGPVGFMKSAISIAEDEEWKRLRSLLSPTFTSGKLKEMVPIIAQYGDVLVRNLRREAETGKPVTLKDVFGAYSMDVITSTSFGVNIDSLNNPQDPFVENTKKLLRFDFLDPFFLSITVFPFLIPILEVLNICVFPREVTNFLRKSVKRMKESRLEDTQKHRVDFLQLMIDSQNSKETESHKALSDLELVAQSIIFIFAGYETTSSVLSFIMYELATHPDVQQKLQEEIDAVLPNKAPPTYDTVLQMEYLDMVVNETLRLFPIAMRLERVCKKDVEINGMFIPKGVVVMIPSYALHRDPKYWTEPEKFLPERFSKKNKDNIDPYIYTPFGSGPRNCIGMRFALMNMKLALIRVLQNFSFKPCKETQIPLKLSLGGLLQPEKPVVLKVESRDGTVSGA
In short: (§2)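 In vitro CYP450 inhibition run by the Gentest protocol, with IC₅₀ determined for each isoform.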

[7] = Solubility at pH 7.4; format: physicochemical; conditions: buffer
Cytochrome P450 2D6 = Cytochrome P450 2D6 (Homo sapiens, UniProt P10635); experiment: Inhibition of CYP450 2D6; format: ADME; in short: as §2
Sequence of Cytochrome P450 2D6 (P10635 whole entry): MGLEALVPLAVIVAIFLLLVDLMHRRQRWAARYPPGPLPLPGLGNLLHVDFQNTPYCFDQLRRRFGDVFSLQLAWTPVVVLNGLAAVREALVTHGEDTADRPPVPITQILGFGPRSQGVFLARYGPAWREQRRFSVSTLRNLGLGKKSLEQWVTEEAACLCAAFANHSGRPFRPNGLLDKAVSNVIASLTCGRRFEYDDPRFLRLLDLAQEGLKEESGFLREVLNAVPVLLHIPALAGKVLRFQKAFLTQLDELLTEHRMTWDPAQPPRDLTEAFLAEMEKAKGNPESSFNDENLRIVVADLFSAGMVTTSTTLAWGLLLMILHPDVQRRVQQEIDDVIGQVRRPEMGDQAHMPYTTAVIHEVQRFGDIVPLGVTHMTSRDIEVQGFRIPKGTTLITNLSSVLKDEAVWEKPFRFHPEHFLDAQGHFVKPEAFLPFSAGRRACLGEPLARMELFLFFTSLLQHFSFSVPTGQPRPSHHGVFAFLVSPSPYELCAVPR

Rattus norvegicus [8] = experiment: AUC/dose in rat at 3 mg/kg, po; format: ADME, organism-based, Plasma; design: dose 3 mg/kg, route oral; conditions: in vivo; in short: as §1
Cytochrome P450 2C9 = Cytochrome P450 2C9 (Homo sapiens, UniProt P11712); experiment: Inhibition of CYP450 2C9; format: ADME; in short: as §2
Sequence of Cytochrome P450 2C9 (P11712 whole entry): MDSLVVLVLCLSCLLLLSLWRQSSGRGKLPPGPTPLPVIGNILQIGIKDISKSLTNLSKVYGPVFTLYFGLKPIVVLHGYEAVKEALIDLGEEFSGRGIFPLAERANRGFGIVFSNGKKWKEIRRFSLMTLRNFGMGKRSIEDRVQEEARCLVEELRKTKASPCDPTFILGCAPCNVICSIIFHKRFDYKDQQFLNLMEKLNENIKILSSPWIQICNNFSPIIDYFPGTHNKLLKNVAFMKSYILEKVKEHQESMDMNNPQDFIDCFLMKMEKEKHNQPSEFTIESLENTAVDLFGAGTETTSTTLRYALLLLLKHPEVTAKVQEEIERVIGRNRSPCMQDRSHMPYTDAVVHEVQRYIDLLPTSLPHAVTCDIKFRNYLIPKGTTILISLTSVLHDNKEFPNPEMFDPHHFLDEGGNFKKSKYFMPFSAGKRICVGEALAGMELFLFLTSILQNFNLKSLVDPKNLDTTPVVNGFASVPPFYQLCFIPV

Cytochrome P450 1A2 = molecular target: T2, Cytochrome P450 1A2 (Homo sapiens, UniProt P05177); experiment: Inhibition of CYP450 1A2; format: ADME; in short: as §2
T2 sequence (P05177 whole entry): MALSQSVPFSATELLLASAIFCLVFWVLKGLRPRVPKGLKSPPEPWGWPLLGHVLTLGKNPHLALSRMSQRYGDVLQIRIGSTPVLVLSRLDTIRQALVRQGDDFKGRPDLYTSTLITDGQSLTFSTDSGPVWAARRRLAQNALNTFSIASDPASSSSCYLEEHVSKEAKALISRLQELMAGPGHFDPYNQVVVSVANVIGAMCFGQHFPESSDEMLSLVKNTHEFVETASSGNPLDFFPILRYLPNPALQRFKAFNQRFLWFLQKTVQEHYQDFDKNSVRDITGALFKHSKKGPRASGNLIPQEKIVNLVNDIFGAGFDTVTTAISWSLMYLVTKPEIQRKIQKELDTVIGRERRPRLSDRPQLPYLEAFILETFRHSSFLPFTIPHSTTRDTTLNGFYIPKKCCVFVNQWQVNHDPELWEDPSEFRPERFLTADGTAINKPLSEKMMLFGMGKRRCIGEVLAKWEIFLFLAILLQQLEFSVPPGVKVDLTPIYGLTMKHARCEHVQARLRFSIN

[9] = Distribution coefficient, log D at pH 7.4; format: physicochemical; conditions: octanol/water
Cytochrome P450 2C19 = Cytochrome P450 2C19 (Homo sapiens, UniProt P33261); experiment: Inhibition of CYP450 2C19; format: ADME; in short: as §2
Sequence of Cytochrome P450 2C19 (P33261 whole entry): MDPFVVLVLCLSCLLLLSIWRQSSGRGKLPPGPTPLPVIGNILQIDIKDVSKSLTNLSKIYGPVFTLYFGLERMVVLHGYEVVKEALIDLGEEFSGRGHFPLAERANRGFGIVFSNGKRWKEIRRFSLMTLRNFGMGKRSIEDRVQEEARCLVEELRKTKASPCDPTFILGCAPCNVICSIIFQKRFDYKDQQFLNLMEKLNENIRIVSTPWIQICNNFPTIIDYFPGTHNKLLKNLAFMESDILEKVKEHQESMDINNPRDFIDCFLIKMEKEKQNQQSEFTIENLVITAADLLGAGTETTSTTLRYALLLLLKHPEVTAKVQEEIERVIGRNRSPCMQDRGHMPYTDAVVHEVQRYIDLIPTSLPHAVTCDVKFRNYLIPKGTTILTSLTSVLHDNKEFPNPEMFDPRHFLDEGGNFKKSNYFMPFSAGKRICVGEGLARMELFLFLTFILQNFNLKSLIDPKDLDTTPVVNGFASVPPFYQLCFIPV

[10] = Tmax in rat at 3 mg/kg, po; format: ADME, organism-based; design: dose 3 mg/kg, route oral; conditions: in vivo; in short: as §1
Liver microsomes [11] = experiment: Intrinsic clearance in rat liver microsome; format: ADME
[12] = molecular target: Prostaglandin E2 receptor EP3 subtype (Homo sapiens) (UniProt P43115); experiment: Inhibition of PGE2-induced intracellular Ca2+ mobilisation (FLIPR) at EP3 receptor expressed in CHO-K1 cells
Sequence of Prostaglandin E2 receptor EP3 subtype (Homo sapiens) (P43115 whole entry, looked up): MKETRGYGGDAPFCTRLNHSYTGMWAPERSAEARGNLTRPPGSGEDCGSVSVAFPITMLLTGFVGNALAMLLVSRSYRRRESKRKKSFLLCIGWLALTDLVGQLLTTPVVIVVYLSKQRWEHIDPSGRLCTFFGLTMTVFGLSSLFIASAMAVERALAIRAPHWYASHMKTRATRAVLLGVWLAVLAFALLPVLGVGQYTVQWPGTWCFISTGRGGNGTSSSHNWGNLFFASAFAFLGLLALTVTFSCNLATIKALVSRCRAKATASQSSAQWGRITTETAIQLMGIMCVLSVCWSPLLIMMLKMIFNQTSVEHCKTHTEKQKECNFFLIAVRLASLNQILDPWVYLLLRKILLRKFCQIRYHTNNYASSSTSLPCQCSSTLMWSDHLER

pKi [1]	pIC50 [2]	SMILES	also measured
7.16	–	COc1ccccc1COc1ccc(Br)cc1Cn1nc(C(=O)O)cc1C	–
6.01	–	CCCCc1cc(C(=O)O)nn1Cc1cc(Br)ccc1OCc1ccccc1	–
6.28	6.90	Cc1cccc(COc2ccc(Br)cc2Cn2nc(C(=O)O)cc2C)c1	–
< 5.70	–	O=C(O)c1cncn1Cc1cc(Br)ccc1OCc1ccccc1	–
7.82	8.19	Cc1cc(C(=O)O)nn1Cc1cc(Br)ccc1OCc1ccccc1	CL (Liver microsomes [3]): 0.6 mL/min/g; AUC (Rattus norvegicus [4]): 16.3 µM·h; Cmax [5]: 5.69 µM; ED50 (Rattus norvegicus [6]): 1.3 mg/kg; pIC50 (Cytochrome P450 3A4): < 4.00; solubility [7]: 850 µg/mL (≈ 2120 µM); pIC50 (Cytochrome P450 2D6): < 4.00; AUC/dose (Rattus norvegicus [8]): 124 kg·min/L; pIC50 (Cytochrome P450 2C9): < 4.00; pIC50 (Cytochrome P450 1A2): 4.68; logD [9]: 1.15; pIC50 (Cytochrome P450 2C19): < 4.00; Tmax [10]: 30 min; CL (Liver microsomes [11]): < 0.5 mL/min/g
7.26	8.01	O=C(O)c1ccn(Cc2cc(Br)ccc2OCc2ccccc2)n1	–
< 5.70	–	CC(=O)Nc1cc(C(=O)O)nn1Cc1cc(Br)ccc1OCc1ccccc1	–
6.16	6.91	O=C(O)c1nn(Cc2cc(Br)ccc2OCc2ccccc2)cc1F	–
8.08	–	Cc1cc(C(=O)O)nn1Cc1ccccc1OCc1ccc(Cl)cc1Cl	pKi [12]: < 5.70
< 5.70	6.17	O=C(O)c1nn(Cc2cc(Br)ccc2OCc2ccccc2)cc1CO	–
< 5.70	–	O=C(O)c1nn(Cc2cc(Br)ccc2OCc2ccccc2)cc1Cl	–
6.21	6.71	O=C(O)c1cc(-c2cccs2)n(Cc2cc(Br)ccc2OCc2ccccc2)n1	–
8.10	–	Cc1cc(C(=O)O)nn1Cc1cc(F)ccc1OCc1ccc(F)cc1F	pKi [12]: < 5.70
8.58	9.28	Cc1cc(C(=O)O)nn1Cc1cc(Br)ccc1OCc1ccc(F)cc1F	–
9.31	9.88	Cc1cc(C(=O)O)nn1Cc1cc(Br)ccc1OCc1ccc(Cl)cc1Cl	–
< 5.70	–	O=C(O)c1ccnn1Cc1cc(Br)ccc1OCc1ccccc1	–
8.06	8.06	Cc1cc(C(=O)O)nn1Cc1cc(Br)ccc1OCc1ccc(Cl)cc1	–
< 5.70	–	O=C(O)c1cnn(Cc2cc(Br)ccc2OCc2ccccc2)c1	–
< 5.70	–	O=C(O)c1cn(Cc2cc(Br)ccc2OCc2ccccc2)cn1	–
7.93	8.13	Cc1cc(C(=O)O)nn1Cc1cc(Br)ccc1OCc1ccc(F)cc1	–

pKi [1]	pIC50 [2]	SMILES	also measured
6.98	7.83	Cc1cc(C(=O)O)nn1Cc1cc(Br)ccc1OCc1c(F)cccc1F	–
6.37	6.94	Cc1cc(C(=O)O)nn1Cc1cc(Br)ccc1OCc1cccc(Cl)c1	–
< 5.70	6.24	Cc1cc(C(=O)O)nn1Cc1cc(Br)ccc1OCc1ccc(Cl)c(C(F)(F)F)c1	–
< 5.70	6.34	O=C(O)c1nn(Cc2cc(Br)ccc2OCc2ccccc2)cc1Br	–
7.01	7.45	Cc1cc(C(=O)O)nn1Cc1cc(Br)ccc1OCc1ccc(C(F)(F)F)cc1	–
9.26	–	Cc1cc(C(=O)O)nn1Cc1cc(Cl)ccc1OCc1ccc(Cl)cc1Cl	pKi [12]: < 5.70
8.90	8.45	O=C(O)c1cccc(-c2sccc2-c2cc(Cl)ccc2OCc2ccccc2)c1	–
< 5.70	5.59	O=C(O)c1nn(Cc2cc(Br)ccc2OCc2ccccc2)cc1C(F)(F)F	–
< 5.70	5.28	Cc1cc(C(=O)O)nn1Cc1cc(Br)ccc1OCc1cc(C(F)(F)F)cc(C(F)(F)F)c1	–
6.47	–	Cc1cc(C(=O)O)nn1Cc1cc(Br)ccc1OCc1cccc([N+](=O)[O-])c1	–
5.87	6.37	Cc1cn(Cc2cc(Br)ccc2OCc2ccccc2)nc1C(=O)O	–
8.95	–	Cc1cc(C(=O)O)nn1Cc1cc(Cl)ccc1OCc1ccc(F)cc1F	pKi [12]: < 5.70
7.69	–	Cc1cc(C(=O)O)nn1Cc1cc(F)ccc1OCc1ccc(Cl)cc1Cl	–
< 5.70	5.91	Cc1cc(C(=O)O)nn1Cc1cc(Br)ccc1OCc1ccc(C(C)(C)C)cc1	–
5.95	–	Cc1cc(C(=O)O)nn1Cc1cc(Br)ccc1OCc1cc(Cl)cc(Cl)c1	–
6.89	7.75	Cc1cc(C(=O)O)nn1Cc1cc(Br)ccc1OCc1cccc(Br)c1	–
7.54	8.50	Cc1cc(C(=O)O)nn1Cc1cc(Br)ccc1OCc1ccccc1Cl	–
< 5.70	–	O=C(O)c1cn(Cc2cc(Br)ccc2OCc2ccccc2)nn1	–
5.96	6.51	Cc1cc(C(=O)O)nn1Cc1cc(Br)ccc1OCc1cccc(C(F)(F)F)c1	–
